Data from ChEMBL document CHEMBL3045755, “Specific and differential inhibition of very-long-chain fatty acid elongases from Arabidopsis thaliana by different herbicides” (Proc Natl Acad Sci U S A, 2004).
Active and inactive are the calls of the source. No cut-off for these calls is given here.

Columns and labels:
[1] = target: T1, 3-ketoacyl-CoA synthase 17 (Arabidopsis thaliana) (UniProt O65677); assay: Inhibition of Arbidopsis thaliana C-terminal His-tagged KCS2 expressed in Saccharomyces cerevisiae INVSc1 at 100 uM after 18 to 20 hr by GC/MS analysis
T1 sequence (whole entry): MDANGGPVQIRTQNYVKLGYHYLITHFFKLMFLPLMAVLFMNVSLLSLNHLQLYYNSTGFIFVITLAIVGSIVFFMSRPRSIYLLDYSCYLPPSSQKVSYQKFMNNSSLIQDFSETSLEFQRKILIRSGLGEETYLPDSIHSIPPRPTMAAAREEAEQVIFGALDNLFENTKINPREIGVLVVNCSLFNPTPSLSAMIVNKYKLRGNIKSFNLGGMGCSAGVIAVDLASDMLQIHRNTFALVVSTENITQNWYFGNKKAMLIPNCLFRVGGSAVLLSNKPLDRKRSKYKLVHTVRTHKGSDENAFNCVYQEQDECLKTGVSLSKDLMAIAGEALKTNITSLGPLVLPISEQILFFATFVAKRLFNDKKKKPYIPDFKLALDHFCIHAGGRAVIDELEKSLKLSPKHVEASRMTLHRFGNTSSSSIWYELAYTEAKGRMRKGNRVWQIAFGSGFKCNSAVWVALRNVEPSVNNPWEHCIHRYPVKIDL
Method in brief: (§1)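 pYES2 galactose-inducible constructs in INVSc1, grown at 28°C in uracil-dropout minimal medium with 2% glucose. Log-phase cells were induced in 1% raffinose/2% galactose with herbicide at final 100 μM, in 50-ml culture for 18–20 h, then freeze-dried. FAMEs were made in 1 M methanolic HCl/5% dimethoxypropane at 80°C for 1 h under N2 and run on GC/MS. VLCFA profile was compared with herbicide-free elongase-expressing cells.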

[2] = target: T2, 3-ketoacyl-CoA synthase 2 (Arabidopsis thaliana) (UniProt Q5XEP9); assay: Inhibition of Arbidopsis thaliana C-terminal His-tagged At1g04220 expressed in Saccharomyces cerevisiae INVSc1 at 100 uM after 18 to 20 hr by GC/MS analysis; method in brief: as §1
T2 sequence (whole entry): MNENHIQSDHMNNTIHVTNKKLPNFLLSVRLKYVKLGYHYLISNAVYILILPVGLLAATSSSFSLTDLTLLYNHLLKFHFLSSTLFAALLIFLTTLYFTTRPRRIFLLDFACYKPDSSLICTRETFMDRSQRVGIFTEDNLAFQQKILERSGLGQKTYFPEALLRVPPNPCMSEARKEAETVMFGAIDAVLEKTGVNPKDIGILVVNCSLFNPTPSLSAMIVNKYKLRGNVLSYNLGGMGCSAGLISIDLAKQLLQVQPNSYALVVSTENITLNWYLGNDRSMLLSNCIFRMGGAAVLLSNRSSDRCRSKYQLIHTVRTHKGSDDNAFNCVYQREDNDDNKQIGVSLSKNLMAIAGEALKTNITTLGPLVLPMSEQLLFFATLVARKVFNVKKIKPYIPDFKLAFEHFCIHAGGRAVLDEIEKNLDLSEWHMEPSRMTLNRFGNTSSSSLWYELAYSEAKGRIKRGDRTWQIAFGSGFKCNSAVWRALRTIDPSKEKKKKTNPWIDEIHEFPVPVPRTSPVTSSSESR

[3] = target: T3, 3-ketoacyl-CoA synthase 1 (Arabidopsis thaliana) (UniProt Q9MAM3); assay: Inhibition of Arbidopsis thaliana C-terminal His-tagged KCS1 expressed in Saccharomyces cerevisiae INVSc1 at 100 uM after 18 to 20 hr by GC/MS analysis; method in brief: as §1
T3 sequence (whole entry): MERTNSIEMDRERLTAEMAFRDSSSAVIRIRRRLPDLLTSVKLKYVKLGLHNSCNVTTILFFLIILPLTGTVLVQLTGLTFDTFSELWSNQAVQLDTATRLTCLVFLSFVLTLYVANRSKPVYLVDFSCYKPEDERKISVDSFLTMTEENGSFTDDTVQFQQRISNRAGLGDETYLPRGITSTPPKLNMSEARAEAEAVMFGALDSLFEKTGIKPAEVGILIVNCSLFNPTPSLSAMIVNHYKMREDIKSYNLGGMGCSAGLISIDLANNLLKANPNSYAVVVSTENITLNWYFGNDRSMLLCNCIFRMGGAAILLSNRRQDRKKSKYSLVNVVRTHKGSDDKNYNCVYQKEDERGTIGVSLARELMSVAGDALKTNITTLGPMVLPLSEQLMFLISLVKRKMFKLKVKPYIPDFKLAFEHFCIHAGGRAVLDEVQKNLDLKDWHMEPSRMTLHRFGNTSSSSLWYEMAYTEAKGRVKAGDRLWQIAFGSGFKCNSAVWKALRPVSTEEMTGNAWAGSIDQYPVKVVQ

[4] = target: T4, 3-ketoacyl-CoA synthase 20 (Arabidopsis thaliana) (UniProt Q9FG87); assay: Inhibition of Arbidopsis thaliana C-terminal His-tagged At5g43760 expressed in Saccharomyces cerevisiae INVSc1 at 100 uM after 18 to 20 hr by GC/MS analysis; method in brief: as §1
T4 sequence (whole entry): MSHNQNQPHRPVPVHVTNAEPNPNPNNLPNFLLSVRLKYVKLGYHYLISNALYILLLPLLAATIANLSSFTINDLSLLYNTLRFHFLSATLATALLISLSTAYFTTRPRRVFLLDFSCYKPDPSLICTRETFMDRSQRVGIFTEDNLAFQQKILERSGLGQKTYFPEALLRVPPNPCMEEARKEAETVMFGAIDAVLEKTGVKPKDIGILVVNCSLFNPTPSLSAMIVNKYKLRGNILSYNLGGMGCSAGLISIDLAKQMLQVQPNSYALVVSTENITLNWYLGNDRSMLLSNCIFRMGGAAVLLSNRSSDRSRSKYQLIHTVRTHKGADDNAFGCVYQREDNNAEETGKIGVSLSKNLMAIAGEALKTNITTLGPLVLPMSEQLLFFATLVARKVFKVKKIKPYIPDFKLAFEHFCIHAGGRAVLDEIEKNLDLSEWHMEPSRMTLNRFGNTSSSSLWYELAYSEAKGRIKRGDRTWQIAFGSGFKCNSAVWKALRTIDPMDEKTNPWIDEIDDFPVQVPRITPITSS

[5] = target: T5, 3-ketoacyl-CoA synthase 18 (Arabidopsis thaliana) (UniProt Q38860); assay: Inhibition of Arbidopsis thaliana C-terminal His-tagged FAE1 expressed in Saccharomyces cerevisiae INVSc1 at 100 uM after 18 to 20 hr by GC/MS analysis; method in brief: as §1
T5 sequence (whole entry): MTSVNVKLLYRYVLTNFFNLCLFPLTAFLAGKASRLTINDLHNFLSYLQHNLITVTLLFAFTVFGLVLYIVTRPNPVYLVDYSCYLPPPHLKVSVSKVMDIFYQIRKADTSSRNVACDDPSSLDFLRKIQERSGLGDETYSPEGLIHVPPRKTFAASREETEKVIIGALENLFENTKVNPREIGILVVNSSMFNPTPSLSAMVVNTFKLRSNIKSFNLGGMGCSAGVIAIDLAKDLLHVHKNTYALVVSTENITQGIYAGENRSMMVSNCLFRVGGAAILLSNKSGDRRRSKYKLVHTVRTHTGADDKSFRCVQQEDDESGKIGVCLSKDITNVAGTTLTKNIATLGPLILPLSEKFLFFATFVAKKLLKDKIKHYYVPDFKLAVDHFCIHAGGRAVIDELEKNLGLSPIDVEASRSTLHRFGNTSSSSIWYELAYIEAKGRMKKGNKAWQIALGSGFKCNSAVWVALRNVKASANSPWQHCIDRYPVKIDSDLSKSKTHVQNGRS

[6] = tested on: Saccharomyces cerevisiae; assay: Growth inhibition of Saccharomyces cerevisiae INVSc1 at 100 uM after 18 to 20 hr; format: organism-based; settings: in vivo
Method in brief: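 Yeast strains expressing the active elongases were induced in raffinose/galactose medium with herbicide at 100 μM for the 18–20 h incubation. Growth was followed by optical density and compared with cultures lacking inhibitor.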

[7] = tested on: Arabidopsis thaliana; assay: Herbicidal activity against Arabidopsis thaliana assessed as apperance of fiddle head phenotype; format: functional, organism-based
[8] = target: T6, 3-ketoacyl-CoA synthase 5 (Arabidopsis thaliana) (UniProt Q9C6L5); assay: Inhibition of Arbidopsis thaliana C-terminal His-tagged CER60 expressed in Saccharomyces cerevisiae INVSc1 at 100 uM after 18 to 20 hr by GC/MS analysis; method in brief: as §1
T6 sequence (whole entry): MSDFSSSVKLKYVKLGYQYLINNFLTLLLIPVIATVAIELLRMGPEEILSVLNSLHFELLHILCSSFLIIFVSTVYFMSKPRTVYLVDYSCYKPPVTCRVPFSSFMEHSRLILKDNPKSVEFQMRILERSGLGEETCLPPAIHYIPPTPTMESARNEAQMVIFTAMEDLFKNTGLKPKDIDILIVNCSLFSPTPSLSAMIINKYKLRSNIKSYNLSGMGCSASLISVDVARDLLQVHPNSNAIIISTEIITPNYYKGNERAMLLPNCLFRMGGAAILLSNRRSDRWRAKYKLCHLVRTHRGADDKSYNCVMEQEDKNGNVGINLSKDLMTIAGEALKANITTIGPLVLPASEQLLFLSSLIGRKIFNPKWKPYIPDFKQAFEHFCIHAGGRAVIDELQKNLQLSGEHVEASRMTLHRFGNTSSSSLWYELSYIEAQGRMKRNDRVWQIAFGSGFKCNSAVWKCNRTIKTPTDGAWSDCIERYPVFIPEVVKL

Structure (SMILES) | inhibition [1] | inhibition [2] | inhibition [3] | inhibition [4] | inhibition [5] | Activity [6] | Activity [7] | inhibition [8]
CCc1cccc(CC)c1N(COC)C(=O)CCl [ALACHLOR] | Active | inactive | Active | Active | inactive | Non-toxic | inactive | Active
CCS(=O)(=O)Oc1ccc2c(c1)C(C)(C)CO2 [BENFURESATE] | inactive | inactive | inactive | inactive | inactive | Non-toxic | Active | inactive
CCN(CC)C(=O)n1cnc(S(=O)(=O)c2c(C)cc(C)cc2C)n1 [CAFENSTROLE] | Active | Active | Active | Active | Active | Non-toxic | Active | Active
CN(C)C(=O)C(c1ccccc1)c1ccccc1 [DIPHENAMIDE] | inactive | inactive | inactive | inactive | inactive | Non-toxic | inactive | inactive
CCOC1Oc2ccc(OS(C)(=O)=O)cc2C1(C)C (configuration not stated) [ETHOFUMESATE] | inactive | inactive | inactive | inactive | inactive | Non-toxic | Active | inactive
CCN(C(=O)n1nnn(-c2ccccc2Cl)c1=O)C1CCCCC1 [FENTRAZAMIDE] | Active | inactive | Active | Active | inactive | Non-toxic | Active | inactive
CC(C)N(C(=O)COc1nnc(C(F)(F)F)s1)c1ccc(F)cc1 [FLUFENACET] | Active | Active | Active | Active | Active | Non-toxic | Active | Active
CCN(CC)C(=O)C(C)Oc1cccc2ccccc12 (configuration not stated) [NAPROPAMIDE] | inactive | inactive | inactive | inactive | inactive | Non-toxic | inactive | inactive
CC(C)N(C(=O)SCC(Cl)=C(Cl)Cl)C(C)C [TRIALLATE] | inactive | inactive | inactive | inactive | inactive | Non-toxic | inactive | Active
